Measured values taken from ChEMBL document CHEMBL3616379, “From carbohydrates to drug-like fragments: Rational development of novel α-amylase inhibitors” (Bioorg Med Chem, 2015).
Calls of active or inactive are those of the source. The calls are words filed in the database; no cut-off is given here.

Key:
Alpha-amylase 1A [1] = target: T1, Alpha-amylase 1A (Homo sapiens, UniProt P0DUB6); experiment: Non-competitive inhibition of human salivary alpha-amylase using GalG2CNP as substrate assessed as CNP liberation by Lineweaver-Burk plot analysis
T1 sequence (P0DUB6 whole entry): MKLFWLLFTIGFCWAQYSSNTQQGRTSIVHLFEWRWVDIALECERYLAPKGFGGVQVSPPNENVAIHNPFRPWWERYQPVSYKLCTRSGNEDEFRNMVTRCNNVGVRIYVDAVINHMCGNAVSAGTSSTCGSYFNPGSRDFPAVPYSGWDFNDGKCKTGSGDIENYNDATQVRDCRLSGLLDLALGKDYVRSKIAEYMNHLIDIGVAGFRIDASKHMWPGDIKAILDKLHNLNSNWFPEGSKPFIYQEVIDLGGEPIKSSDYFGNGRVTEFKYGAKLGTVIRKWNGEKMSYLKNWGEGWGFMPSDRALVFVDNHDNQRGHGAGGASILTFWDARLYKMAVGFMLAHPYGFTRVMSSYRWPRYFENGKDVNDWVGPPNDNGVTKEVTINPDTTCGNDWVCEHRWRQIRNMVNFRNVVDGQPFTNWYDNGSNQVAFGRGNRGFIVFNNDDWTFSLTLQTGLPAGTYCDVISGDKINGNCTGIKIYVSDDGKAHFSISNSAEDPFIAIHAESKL
Procedure, shortened: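 Same HSA/GalG2CNP system: 2 nM enzyme, 0.75-4 mM substrate, 50 mM MES pH 6.0 with Ca(OAc)2, NaCl, NaN3, 37°C, CNP followed continuously at 400 nm, inhibitor added from DMSO. Inhibition type was assigned from Lineweaver-Burk plots.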

Alpha-amylase 1A [2] = target: T1, Alpha-amylase 1A; experiment: Inhibition of human salivary alpha-amylase using GalG2CNP as substrate assessed as CNP liberation by spectrophotometric analysis
Procedure, shortened: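 Chromogenic kinetic assay with 2 nM HSA and 0.75-4 mM GalG2CNP in 50 mM MES pH 6.0 with 5 mM Ca(OAc)2, 51.5 mM NaCl, 152 mM NaN3, 37°C. Substrate and inhibitor (DMSO dilutions) were premixed and the reaction started by adding enzyme. CNP release was followed continuously at 400 nm. IC50 was taken from a four-parameter logistic fit of fractional activity versus inhibitor level, three repeats.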

[3] = Inhibition of malt alpha-amylase; conditions: concentration not given here
Alpha-amylase 1A [4] = target: T1, Alpha-amylase 1A; experiment: Inhibition of human salivary alpha-amylase using GalG2CNP as substrate
[5] = target: T2, Pancreatic alpha-amylase (Homo sapiens) (UniProt P04746); experiment: Inhibition of human pancreatic alpha-amylase using CNPG3 as substrate at 50 mM by spectrophotometric analysis in presence of 20 mM MeG2F as donor compound and 50 mM 5FIdoF as acceptor compound relative to control
T2 sequence (whole entry): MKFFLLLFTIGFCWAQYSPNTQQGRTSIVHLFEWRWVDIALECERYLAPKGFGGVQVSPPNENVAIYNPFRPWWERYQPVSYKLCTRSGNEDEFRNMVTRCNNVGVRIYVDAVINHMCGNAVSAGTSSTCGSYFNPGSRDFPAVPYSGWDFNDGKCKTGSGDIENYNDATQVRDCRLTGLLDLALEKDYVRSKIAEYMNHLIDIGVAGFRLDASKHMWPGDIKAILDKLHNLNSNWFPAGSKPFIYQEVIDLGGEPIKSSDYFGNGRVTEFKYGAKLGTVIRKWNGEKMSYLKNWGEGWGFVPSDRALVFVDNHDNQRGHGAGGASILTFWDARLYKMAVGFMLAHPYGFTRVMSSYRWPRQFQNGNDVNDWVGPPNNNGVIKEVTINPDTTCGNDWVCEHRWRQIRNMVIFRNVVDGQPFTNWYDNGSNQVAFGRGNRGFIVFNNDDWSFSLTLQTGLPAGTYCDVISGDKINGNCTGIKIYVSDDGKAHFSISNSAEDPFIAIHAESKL

[6] = target: T3, Alpha-amylase 1A (Homo sapiens) (UniProt P0DUB6); experiment: Inhibition of human salivary alpha-amylase using GalG2CNP as substrate at 200 uM by UV-Vis spectrophotometric analysis
T3 sequence (whole entry): T1 sequence (P0DUB6 whole entry)
Procedure, shortened: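 Single-concentration test at 200 μM inhibitor against human salivary α-amylase (2 nM) with GalG2CNP substrate, 50 mM MES pH 6.0 containing 5 mM Ca(OAc)2, 51.5 mM NaCl, 152 mM NaN3, 37°C. Chloronitrophenol liberation monitored continuously at 400 nm by UV-Vis spectrophotometry.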

Alpha-amylase 1A [7] = target: T1, Alpha-amylase 1A; experiment: Inhibition of human salivary alpha-amylase using GalG2CNP as substrate by UV-Vis spectrophotometric analysis; conditions: read-out: IC50
[8] = Inhibition of Escherichia coli MurC ligase after 15 mins by Malachite green assay
[9] = target: T2, Pancreatic alpha-amylase (Homo sapiens); experiment: Inhibition of human pancreatic alpha-amylase using CNPG3 as substrate by spectrophotometric analysis in presence of 40 mM G3F as donor compound and 25 mM 5FIdoF as acceptor compound relative to control
[10] = target: T3, Alpha-amylase 1A (Homo sapiens); experiment: Potency index, ratio of BAS 04880564 IC50 to compound IC50 for human salivary alpha-amylase
[11] = target: T3, Alpha-amylase 1A (Homo sapiens); experiment: Mixed type inhibition of human salivary alpha-amylase using GalG2CNP as substrate by Lineweaver-Burk plot analysis
Procedure, shortened: (§1)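 Inhibition mode assigned from Lineweaver-Burk plots. Human salivary α-amylase (2 nM) started reactions containing GalG2CNP (0.75–4 mM) and inhibitor in DMSO, in 50 mM MES pH 6.0 with 5 mM Ca(OAc)2, 51.5 mM NaCl, 152 mM NaN3 at 37°C. Rates from continuous 400 nm absorbance of released CNP.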

Escherichia coli = experiment: Inhibition of Escherichia coli MurC ligase assessed as residual activity at 100 uM after 15 mins by Malachite green assay
Pancreatic alpha-amylase [12] = target: T4, Pancreatic alpha-amylase (Homo sapiens, UniProt P04746); experiment: Inhibition of human pancreatic alpha-amylase
T4 sequence (P04746 whole entry): T2 sequence (whole entry)

Pancreatic alpha-amylase [13] = target: T4, Pancreatic alpha-amylase; experiment: Competitive inhibition of human pancreatic alpha-amylase by double reciprocal plot analysis
Pancreatic alpha-amylase [14] = target: T4, Pancreatic alpha-amylase; experiment: Inhibition of human pancreatic alpha-amylase assessed as hydrolysis of G3F by Dixon plot analysis
Pancreatic alpha-amylase [15] = target: T4, Pancreatic alpha-amylase; experiment: Inhibition of human pancreatic alpha-amylase expressed in Pichia pastoris using amylase as substrate preincubated with substrate for 10 mins followed by protein addition measured every 5 mins
Pancreatic alpha-amylase [16] = target: T4, Pancreatic alpha-amylase; experiment: Inhibition of human pancreatic alpha-amylase expressed in Pichia pastoris using amylase as substrate preincubated with substrate for 10 mins followed by protein addition measured every 5 mins by Dixon plot analysis
[17] = target: T3, Alpha-amylase 1A (Homo sapiens); experiment: Competitive inhibition of human salivary alpha-amylase using GalG2CNP as substrate by Lineweaver-Burk plot analysis; procedure, shortened: as §1
Alpha-amylase 1A [18] = target: T1, Alpha-amylase 1A; experiment: Inhibition of human salivary alpha-amylase using rice starch as substrate after 12 mins by microplate reader analysis

C[C@H]1O[C@H](O[C@H]2[C@H](O)[C@@H](O)[C@@H](OC[C@H]3OC4(NC(=S)NC4=O)[C@H](O)[C@@H](O)[C@@H]3O)O[C@@H]2CO)[C@H](O)[C@@H](O)[C@@H]1N[C@H]1C=C(CO)[C@@H](O)[C@H](O)[C@H]1O (some centres undefined)
Ki (Alpha-amylase 1A [1]): 0.19 µM

O=C(OC[C@H]1O[C@@H](OC(=O)c2cc(O)c(O)c(O)c2)[C@H](OC(=O)c2cc(O)c(O)c(O)c2)[C@@H](OC(=O)c2cc(O)c(O)c(O)c2)[C@@H]1OC(=O)c1cc(O)c(O)c(O)c1)c1cc(O)c(O)c(O)c1 [PENTAGALLOYL GLUCOSE]
IC50 (Alpha-amylase 1A [2]): 2.35 µM
Ki (Alpha-amylase 1A [1]): 2.6 µM

CC(=O)OCC(OC(C)=O)C1OC(O)=C(O)C1=O (centres undefined)
inhibition [3]: 99%

CC1OC(OC2C(CO)OC(O)C(O)C2O)C(O)C(O)C1NC1C=C(CO)C(OC2OC(CO)C(OC3OC(C)C(NC4C=C(CO)C(O)C(O)C4O)C(O)C3O)C(O)C2O)C(O)C1O (centres undefined)
Ki (Alpha-amylase 1A [4]): 0.7 µM

OCC1OC(OC2C(CO)OC(OC3C(O)C(O)C(F)OC3(F)CO)C(O)C2O)C(O)C(O)C1O (centres undefined)
inhibition [5]: 95%

CC1=NN(c2ccccc2)C(=O)/C1=C(/NNC(=O)c1ccccc1O)c1ccccc1
inhibition [6]: inactive

O=C(O)c1cc(Nc2nc(-c3ccc(O)cc3O)cs2)ccc1O
IC50 (Alpha-amylase 1A [7]): 423 µM
IC50 [8]: 347 µM

COC1=C(O)C(=O)OC1C1COC(C)(C)O1 (centres undefined)
inhibition [3]: 0%

OCC1OC(OC2C(O)C(O)C(F)OC2(F)CO)C(O)C(O)C1O (centres undefined)
inhibition [9]: 90%

CC(=O)c1cccc(Nc2nc(-c3ccc(O)cc3O)cs2)c1
IC50 (Alpha-amylase 1A [7]): 100 µM
Ratio IC50 [10]: 1.38
inhibition [11]: Active
Activity (Escherichia coli): 83%

C[C@H]1O[C@H](O[C@H]2[C@H](O)[C@@H](O)[C@@H](O)O[C@@H]2CO)[C@H](O)[C@@H](O)[C@@H]1N[C@H]1C=C(CO)[C@@H](O)[C@H](O)[C@H]1O
Ki (Pancreatic alpha-amylase [12]): 0.075 µM

C[C@@H]1O[C@@H](O[C@@H]2CO[C@@H](Oc3c(O)cc(C4=C(O[C@@H]5O[C@@H](C)[C@H](O)[C@@H](O)[C@H]5O[C@@H]5O[C@H](COC(=O)/C=C/c6ccc(O)c(O)c6)[C@@H](O)[C@H](O)[C@H]5O[C@@H]5O[C@H](CO)[C@@H](O)[C@H](O)[C@H]5O)C(=O)c5c(O)cc(O)cc5C4)cc3O)[C@H](O)[C@H]2O)[C@H](O)[C@H](O)[C@H]1O
Ki (Pancreatic alpha-amylase [13]): 0.008 µM

C[C@@H]1O[C@@H](O[C@@H]2CO[C@@H](Oc3c(O)cc(C4=C(O[C@@H]5O[C@@H](C)[C@H](O)[C@@H](O)[C@H]5O[C@@H]5O[C@H](COC(=O)/C=C/c6ccc(O)cc6)[C@@H](O)[C@H](O)[C@H]5O[C@@H]5O[C@H](CO)[C@@H](O)[C@H](O)[C@H]5O)C(=O)c5c(O)cc(O)cc5C4)cc3O)[C@H](O)[C@H]2O)[C@H](O)[C@H](O)[C@H]1O
Ki (Pancreatic alpha-amylase [13]): 3.6 µM

NS(=O)(=O)c1ccc(Nc2nc(-c3ccc(O)cc3O)cs2)cc1
IC50 (Alpha-amylase 1A [7]): 165 µM
Ratio IC50 [10]: 0.83
IC50 [8]: 531 µM

CO[C@H]1[C@H](O)[C@@H](O)[C@@H](O[C@H]2[C@H](O)[C@@H](O)[C@@H](O[C@H]3[C@H](O)[C@@H](O)/C(=N\O)N[C@@H]3CO)O[C@@H]2CO)O[C@@H]1CO
Ki (Pancreatic alpha-amylase [14]): 25 µM

OC[C@H]1N/C(=N/O)[C@H](O)[C@@H](O)[C@@H]1O[C@H]1O[C@H](CO)[C@@H](O[C@H]2O[C@H](CO)[C@@H](O)[C@H](O)[C@H]2O)[C@H](O)[C@H]1O
Ki (Pancreatic alpha-amylase [14]): 1800 µM

OC[C@H]1N/C(=N/O)[C@H](O)[C@@H](O)[C@@H]1O
Ki (Pancreatic alpha-amylase [14]): 18000 µM

C[C@H]1O[C@H](O[C@H]2[C@H](O)[C@@H](O)[C@@H](O)O[C@@H]2CO)[C@H](O)[C@@H](O)[C@@H]1NC1=C[C@H](CO)[C@@H](O[C@H]2O[C@H](CO)[C@@H](O[C@H]3O[C@H](CO)[C@@H](O)[C@H](O)[C@H]3O)[C@H](O)[C@H]2O)[C@H](O)[C@H]1O
IC50 (Pancreatic alpha-amylase [15]): 2.59 µM

CC1OC(OC2C(CO)OC(OCC3OC(O)C(O)C(O)C3O)C(O)C2O)C(O)C(O)C1NC1C=C(CO)C(OC2OC(CO)C(OC3OC(CO)C(O)C(O)C3O)C(O)C2O)C(O)C1O (centres undefined)
Ki (Pancreatic alpha-amylase [12]): 0.012 µM

COc1cc(/C=C/C(=O)OC[C@H]2O[C@@H](O[C@H]3[C@H](OC4=C(c5cc(O)c(O[C@@H]6OC[C@@H](O[C@@H]7O[C@@H](C)[C@H](O)[C@@H](O)[C@H]7O)[C@H](O)[C@H]6O)c(O)c5)Cc5cc(O)cc(O)c5C4=O)O[C@@H](C)[C@H](O)[C@H]3O)[C@H](O[C@@H]3O[C@H](CO)[C@@H](O)[C@H](O)[C@H]3O)[C@@H](O)[C@@H]2O)ccc1O
Ki (Pancreatic alpha-amylase [13]): 6.1 µM

C[C@H]1O[C@H](O[C@H]2[C@H](O)[C@@H](O)[C@@H](O[C@H]3[C@H](O)[C@@H](O)[C@@H](O[C@H]4[C@H](O)[C@@H](O)[C@@H](O[C@H]5[C@H](O)[C@@H](O)[C@@H](O)O[C@@H]5CO)O[C@@H]4CO)O[C@@H]3CO)O[C@@H]2CO)[C@H](O)[C@@H](O)[C@@H]1N[C@H]1C=C(CO)[C@@H](O[C@H]2O[C@H](CO)[C@@H](O[C@H]3O[C@H](C)[C@@H](N[C@H]4C=C(CO)[C@@H](O[C@H]5O[C@H](CO)[C@@H](O[C@H]6O[C@H](C)[C@@H](N[C@H]7C=C(CO)[C@@H](O)[C@H](O)[C@H]7O)[C@H](O)[C@H]6O)[C@H](O)[C@H]5O)[C@H](O)[C@H]4O)[C@H](O)[C@H]3O)[C@H](O)[C@H]2O)[C@H](O)[C@H]1O
Ki (Pancreatic alpha-amylase [16]): 0.0143 µM

C[C@H]1O[C@H](O[C@H]2[C@H](O)[C@@H](O)[C@@H](OC[C@H]3O[C@@H](O)[C@H](O)[C@@H](O)[C@@H]3O)O[C@@H]2CO)[C@H](O)[C@@H](O)[C@@H]1N[C@H]1C=C(CO)[C@@H](O)[C@H](O)[C@H]1O
Ki (Pancreatic alpha-amylase [12]): 0.012 µM

CN(C)c1ccc(Nc2nc(-c3ccc(O)cc3O)cs2)cc1
IC50 (Alpha-amylase 1A [7]): 100 µM
Inhibition mode [17]: Active
Ratio IC50 [10]: 1.38
Activity (Escherichia coli): 90%

O=C(O[C@@H]1Cc2c(O)cc(O)cc2O[C@@H]1c1cc(O)c(O)c(O)c1)c1cc(O)c(O)c(O)c1 [EPIGALOCATECHIN GALLATE]
IC50 (Alpha-amylase 1A [18]): 1400 µM
